Measurements pooled from the literature.
Each line is one published result; the experiments were not run side by side.
MAOB: Amine oxidase [flavin-containing] B (MAOB, Homo sapiens, UniProt P27338)

| Compound | target | test | conditions | IC50 |
| --- | --- | --- | --- | --- |
| O=c1c2ccccc2[nH]c(=S)n1-c1ccccc1 | Serine protease 1 (PRSS1, Bos taurus, UniProt P00760) | enzyme activity, inhibitor | – | 84.5 µM |
| C#CCN(C)c1nc(NCCCCC2CCN(Cc3ccccc3)CC2)c(C#N)c(-c2ccccc2)c1C#N | MAOB | enzyme activity, inhibitor, fluorescence | with preincubation | > 100 µM |
| O=[N+]([O-])c1cc(Cl)c(O)c(Cl)c1 | Sulfotransferase 1A1 (SULT1A1, Homo sapiens, UniProt P50225, R213H) | enzyme activity, inhibitor | – | 0.7 µM |
| COc1ccc2c(c1)[nH]c1c(C)nccc12 | MAOB | enzyme activity, inhibitor | – | 37.5 µM |
| CSCC[C@@H]1NC(=O)[C@H](Cc2c[nH]c3ccccc23)NC(=O)[C@H](CCCCN)NC(=O)[C@@H](NC(=O)[C@H](C)N)CSSC[C@@H](C(=O)NCC(=O)NCC(=O)NCC(N)=O)NC(=O)[C@H](Cc2ccc(O)cc2)NC(=O)CNC(=O)[C@H](CCC(=O)O)NC(=O)[C@H](CCC(=O)O)NC1=O | Lysine-specific demethylase 4C (KDM4C, Homo sapiens, UniProt Q9H3R0) | enzyme activity, inhibitor, TR-FRET | – | ~520 µM |
| Cc1cc(SCc2sc(-c3ccc(C(F)(F)F)c(F)c3)nc2C)ccc1OCC(=O)O | Retinoic acid receptor RXR-alpha (RXRA, Homo sapiens, UniProt P19793) | reporter gene, antagonist, luciferase | – | 22.9 µM |
| C#CCNc1nc(NCCCCC2CCN(Cc3ccccc3)CC2)c(C#N)cc1C#N | MAOB | enzyme activity, inhibitor, fluorescence | with preincubation | > 50 µM |
| COc1cc(C(=O)N2CC[C@@H](O)[C@@H](N)C2)cc2nc(-c3cc4ccccc4n3CC3CC3)n(C)c12 | MAOB | enzyme activity, inhibitor | – | 15.8 µM |
| CC[C@H](C)[C@H](NC(=O)[C@H](Cc1c[nH]c2ccccc12)NC(=O)[C@H](C)NC(=O)[C@@H]1CSCC(=O)N[C@@H](Cc2ccc(O)cc2)C(=O)NCC(=O)N[C@@H](CCC(N)=O)C(=O)N[C@@H](CO)C(=O)N[C@@H](Cc2c[nH]cn2)C(=O)N[C@@H](CO)C(=O)N[C@@H](C)C(=O)N[C@@H](Cc2c[nH]c3ccccc23)C(=O)N1)C(=O)N[C@@H](CC(N)=O)C(=O)N[C@@H](Cc1ccc(O)cc1)C(=O)N[C@@H](CC(N)=O)C(=O)N1CCC[C@H]1C(N)=O | Pancreatic alpha-amylase (Homo sapiens, UniProt P04746) | enzyme activity, inhibitor, absorbance | – | 6 µM |
| CCCCNNC(=O)c1ccc(Br)cc1 | Histone deacetylase 9 (HDAC9, Homo sapiens, UniProt Q9UKV0) | enzyme activity, inhibitor, fluorescence | – | > 100 µM |
| C#CCNc1nc(NCCCC2CCN(Cc3ccccc3)CC2)c(C#N)c(-c2ccccc2)c1C#N | MAOB | enzyme activity, inhibitor, fluorescence | with preincubation | > 100 µM |
| CC(C)(C)c1ccc(NC(=O)c2ncn(CC(=O)NCc3ccc4c(c3)OCO4)n2)cc1 | Histone-lysine N-methyltransferase SUV39H2 (SUV39H2, Homo sapiens, UniProt Q9H5I1) | enzyme activity, inhibitor | – | > 250 µM |
